Experimental data from publication PMC10401071 (Cancer Discovery, 2023).
Like-named read-outs stand apart in the source and are kept apart here.

What was measured:
[1] = type: in vivo, human
In short: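 Adults with advanced solid tumours (ECOG 0–1; TP53 wild-type or unknown) received oral test compound on day 1 of 21-day cycles or days 1 and 8 of 28-day cycles, until progression or unacceptable toxicity. Antiemetic prophylaxis followed guidelines. AE incidence and severity were graded per NCI CTCAE v5.0 and summarised descriptively.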

SJSA-1 = SJSA-1 proliferation assay, in vitro; cited from earlier work

SMILES: Cc1c(C(=O)O)ccc2c3n(nc12)[C@@H]1[C@H](C3)N(CC2CC2)[C@@]2(C(=O)Nc3cc(Cl)ccc32)[C@H]1c1cccc(Cl)c1F [brigimadlin]
- TRAE Gastroesophageal reflux disease, Grade ≥3 ([1]; D1D8q4w (n = 25)): 0 n (%)
- TRAE Increased alanine aminotransferase, All grades ([1]; D1D8q4w (n = 25)): 0 n (%)
- TRAE Increased alanine aminotransferase, Grade ≥3 ([1]; D1D8q4w (n = 25)): 0 n (%)
- TRAE Increased aspartate aminotransferase, All grades ([1]; D1D8q4w (n = 25)): 1 (4.0) n (%)
- TRAE Increased aspartate aminotransferase, Grade ≥3 ([1]; D1D8q4w (n = 25)): 0 n (%)
- TRAE Nausea, All grades ([1]; D1D8q4w (n = 25)): 19 (76.0) n (%)
- TRAE Nausea, Grade ≥3 ([1]; D1D8q4w (n = 25)): 0 n (%)
- TRAE Neutropenia, All grades ([1]; D1D8q4w (n = 25)): 6 (24.0) n (%)
- TRAE Neutropenia, Grade ≥3 ([1]; D1D8q4w (n = 25)): 5 (20.0) n (%)
- TRAE Thrombocytopenia, Grade ≥3 ([1]; D1D8q4w (n = 25)): 5 (20.0) n (%)
- TRAE Vomiting, All grades ([1]; D1D8q4w (n = 25)): 15 (60.0) n (%)
- TRAE Vomiting, Grade ≥3 ([1]; D1D8q4w (n = 25)): 1 (4.0) n (%)
- patients with nausea leading to dose reduction ([1]; D1q3w): three
- patients with thrombocytopenia leading to dose reduction ([1]; D1q3w): four
- serious AE neutropenia ([1]; D1q3w): three
- serious AE thrombocytopenia ([1]; D1q3w): three
- Any AE ([1]; D1q3w (n = 29)): 29 (100.0) n (%)
- Any AE (any cause) leading to study drug discontinuation ([1]; D1q3w (n = 29)): 2 (6.9) n (%)
- Any AE (any cause) leading to study drug dose reduction ([1]; D1q3w (n = 29)): 11 (37.9) n (%)
- Any TRAE ([1]; D1q3w (n = 29)): 27 (93.1) n (%)
- Any grade ≥3 AE ([1]; D1q3w (n = 29)): 21 (72.4) n (%)
- Any grade ≥3 TRAE ([1]; D1q3w (n = 29)): 17 (58.6) n (%)
- Serious AEs (any cause) ([1]; D1q3w (n = 29)): 9 (31.0) n (%)
- TRAE Alopecia, All grades ([1]; D1q3w (n = 29)): 6 (20.7) n (%)
- TRAE Alopecia, Grade ≥3 ([1]; D1q3w (n = 29)): 0 n (%)
- TRAE Anemia, All grades ([1]; D1q3w (n = 29)): 12 (41.4) n (%)
- TRAE Anemia, Grade ≥3 ([1]; D1q3w (n = 29)): 3 (10.3) n (%)
- TRAE Decreased appetite, All grades ([1]; D1q3w (n = 29)): 10 (34.5) n (%)
- TRAE Decreased appetite, Grade ≥3 ([1]; D1q3w (n = 29)): 0 n (%)
- TRAE Decreased lymphocyte count, All grades ([1]; D1q3w (n = 29)): 5 (17.2) n (%)
- TRAE Decreased lymphocyte count, Grade ≥3 ([1]; D1q3w (n = 29)): 3 (10.3) n (%)
- TRAE Decreased weight, All grades ([1]; D1q3w (n = 29)): 3 (10.3) n (%)
- TRAE Decreased weight, Grade ≥3 ([1]; D1q3w (n = 29)): 0 n (%)
- TRAE Decreased white blood cell count, All grades ([1]; D1q3w (n = 29)): 9 (31.0) n (%)
- TRAE Decreased white blood cell count, Grade ≥3 ([1]; D1q3w (n = 29)): 5 (17.2) n (%)
- TRAE Diarrhea, All grades ([1]; D1q3w (n = 29)): 8 (27.6) n (%)
- TRAE Diarrhea, Grade ≥3 ([1]; D1q3w (n = 29)): 0 n (%)
- TRAE Dysgeusia, All grades ([1]; D1q3w (n = 29)): 5 (17.2) n (%)
- TRAE Dysgeusia, Grade ≥3 ([1]; D1q3w (n = 29)): 0 n (%)
- TRAE Fatigue, All grades ([1]; D1q3w (n = 29)): 15 (51.7) n (%)
- TRAE Fatigue, Grade ≥3 ([1]; D1q3w (n = 29)): 1 (3.4) n (%)
- TRAE Gastroesophageal reflux disease, All grades ([1]; D1q3w (n = 29)): 2 (6.9) n (%)
- TRAE Gastroesophageal reflux disease, Grade ≥3 ([1]; D1q3w (n = 29)): 0 n (%)
- TRAE Increased alanine aminotransferase, All grades ([1]; D1q3w (n = 29)): 3 (10.3) n (%)
- TRAE Increased alanine aminotransferase, Grade ≥3 ([1]; D1q3w (n = 29)): 0 n (%)
- TRAE Increased aspartate aminotransferase, All grades ([1]; D1q3w (n = 29)): 4 (13.8) n (%)
- TRAE Increased aspartate aminotransferase, Grade ≥3 ([1]; D1q3w (n = 29)): 0 n (%)
- TRAE Nausea, All grades ([1]; D1q3w (n = 29)): 21 (72.4) n (%)
- TRAE Nausea, Grade ≥3 ([1]; D1q3w (n = 29)): 4 (13.8) n (%)
- TRAE Neutropenia, Grade ≥3 ([1]; D1q3w (n = 29)): 8 (27.6) n (%)
- TRAE Thrombocytopenia, All grades ([1]; D1q3w (n = 29)): 15 (51.7) n (%)
- TRAE Thrombocytopenia, Grade ≥3 ([1]; D1q3w (n = 29)): 9 (31.0) n (%)
- TRAE Vomiting, All grades ([1]; D1q3w (n = 29)): 13 (44.8) n (%)
- TRAE Vomiting, Grade ≥3 ([1]; D1q3w (n = 29)): 0 n (%)
- TRAE neutropenia grade 3 ([1]; all 54 patients): 9.3%
- TRAE neutropenia grade 4 ([1]; all 54 patients): 14.8%
- TRAE thrombocytopenia grade 3 ([1]; all 54 patients): 13.0%
- TRAE thrombocytopenia grade 4 ([1]; all 54 patients): 13.0%
- grade ≥3 TRAE neutropenia ([1]; all 54 patients): 24.1%
- grade ≥3 TRAE thrombocytopenia ([1]; all 54 patients): 25.9%
- patients with a grade ≥3 AE ([1]; all 54 patients): 61.1%
- patients with a serious AE ([1]; all 54 patients): 33.3%
- patients with grade ≥3 TRAEs ([1]; all 54 patients): 46.3%
- patients with investigator-reported TRAEs ([1]; all 54 patients): 92.6%
- TRAE nausea ([1]; all 54 patients, all grades): 74.1%
- TRAE vomiting ([1]; all 54 patients, all grades): 51.9%
- treatment discontinuation due to a hematologic TRAE ([1]; both treatment arms): no patient discontinued treatment with brigimadlin due to a hematologic TRAE
- IC50 (SJSA-1): 12 nM
